Screening data deposited in PubChem by several laboratories.
Only some compounds are listed: those with a hit (about 4.5% of all), similar ones and a draw of the others.
CHOP inhibitor – CHOP inhibition in unfolded protein response; CHO-K1 CHOP-promoter luciferase, tunicamycin-induced, 15-18 h; inhibition, % at 10 µM; 220,000 tested, 3.8% active; AID 2732;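 active means compounds that reduced the stress-induced luciferase reporter signal by more than about 70% of percent inhibition, limit read from the data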;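 further: 0% = tunicamycin plus vehicle and 100% = wells without tunicamycin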
CHOP UPR activ – apoptotic UPR (CHOP) activation | activation, % at 10 µM | CHO-CHOP luciferase reporter, luminescence; percent of tunicamycin response over DMSO baseline | 330,000 tested, 0.34% active;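 active means at 10 µM dose, activation of 40% or more, normalized to positive control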;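 further: 100% = tunicamycin at 10 µg/mL and 0% = DMSO alone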
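System: CHO CHOP reporter cells. Amount: 500 cells per well. Buffer or medium: F12 medium, 10% FBS. Compound dosing: one dose, 10 µM in 0.5% DMSO. Incubation: 6 h compound exposure at 37 °C after overnight seeding. Technique: Steady-Glo luciferase luminescence. Benchmarks: tunicamycin and DMSO controls.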
XBP1 UPR activ – adaptive UPR (XBP1) activation | activation, % at 20 µM | 330,000 tested, 0.33% active | CHO-XBP1 luciferase reporter, IRE1-XBP1 UPR activation, luminescence; percent of tunicamycin response, DMSO as zero;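 active means versus positive control, 20 µM dose yields 30% or more activation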;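 further: 100% = tunicamycin at 10 µg/mL and 0% = DMSO only wells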
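assay system = CHO-XBP1 luciferase reporter cells | amount = 1000 cells/well | buffer or medium = F12 plus 10% FBS | compound dosing = single point, 20 µM final compound, 1% DMSO | incubation = 16-18 h cell attachment at 37 °C, then 6 h compound exposure | detection = Steady-Glo luminescence read | controls = tunicamycin 10 µg/mL and vehicle-only wells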
p97 inhibitor – human p97 ATPase inhibition; P55072; recombinant p97 ATPase, Kinase-Glo ATP luminescence, 3 h; inhibition, % at 8 µM; 220,000 tested, 0.42% active; in the data active means inhibition above about 15%;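 further: 0% = DMSO vehicle and 100% = wells lacking enzyme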
Target sequence (P55072 whole entry, looked up): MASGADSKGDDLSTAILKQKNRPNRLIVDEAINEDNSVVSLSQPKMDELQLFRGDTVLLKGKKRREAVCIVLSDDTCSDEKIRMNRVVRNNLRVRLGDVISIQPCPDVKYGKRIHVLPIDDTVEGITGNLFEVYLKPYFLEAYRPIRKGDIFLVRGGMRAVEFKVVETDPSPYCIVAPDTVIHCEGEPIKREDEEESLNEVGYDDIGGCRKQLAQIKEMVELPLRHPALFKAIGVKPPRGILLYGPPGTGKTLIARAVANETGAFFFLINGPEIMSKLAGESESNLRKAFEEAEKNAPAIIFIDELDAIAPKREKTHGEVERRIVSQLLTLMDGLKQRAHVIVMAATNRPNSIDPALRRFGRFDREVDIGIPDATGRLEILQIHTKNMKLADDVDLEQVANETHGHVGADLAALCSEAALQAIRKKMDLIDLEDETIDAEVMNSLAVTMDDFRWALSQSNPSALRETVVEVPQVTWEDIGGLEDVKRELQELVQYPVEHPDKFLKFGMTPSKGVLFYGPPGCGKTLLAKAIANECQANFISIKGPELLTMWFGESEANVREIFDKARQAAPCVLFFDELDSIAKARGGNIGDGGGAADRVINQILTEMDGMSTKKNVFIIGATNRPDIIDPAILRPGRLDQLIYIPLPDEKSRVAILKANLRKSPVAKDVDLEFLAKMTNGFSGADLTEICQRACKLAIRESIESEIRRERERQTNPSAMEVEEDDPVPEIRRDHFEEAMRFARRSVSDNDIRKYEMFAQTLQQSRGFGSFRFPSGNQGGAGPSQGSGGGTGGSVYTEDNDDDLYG
M18AAP inhibitor – blocks P. falciparum M18 aspartyl aminopeptidase | recombinant PfM18AAP, H-Glu-NHMec fluorogenic cleavage | 290,000 tested, 1.2% active | inhibition, % at 7.35 µM;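 active means inhibition above the campaign mean inhibition over all tested compounds plus 3 SD, cut at about 28% in these data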;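 further: 0% = plate median of test compound wells and 100% = 2 mM ZnCl2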
HCV NS3 hel inh – HCV NS3 helicase inhibition; NS3 helicase DNA unwinding, Cy5 molecular beacon fluorescence; inhibition, % at 10.9 µM; AID 1800; 290,000 tested, 0.56% active;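 active means inhibition above the mean of all tested compounds plus 3 SD, set per campaign, cut at about 35% in these data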;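 further: 0% = DMSO wells and 100% = thioflavine S control wells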
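System: Hepatitis C virus NS3 helicase domain fragment enzyme | Reagent: Annealed dual-labelled DNA beacon duplex, ATP-started | Compound dosing: 10.9 µM single point, 0.8% DMSO | Incubation: 1 h reaction at 25 °C, ATP-initiated | Technique: Cy5 fluorescence | Evaluation: Percent inhibition from t60/t0 fluorescence ratio | Benchmarks: Low DMSO, high thioflavine S at 110 µM | Replication: Singlicate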
CHOP confirm – confirmation of CHOP induction inhibitors; shares compounds with CHOP inhibitor; CHO-CHOP promoter luciferase reporter, tunicamycin-induced, luminescence; inhibition, % at 10 µM; 2,100 tested, 45% active; AID 504437;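 active means mean of three repeat readings of reporter signal inhibition above a set limit, cut at about 70% in these data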;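 further: 0% = tunicamycin plus vehicle and 100% = wells lacking tunicamycin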
CHOP UPR conf – apoptotic UPR (CHOP) activation, confirmed; 1,000 tested, 64% active; shares compounds with CHOP UPR activ; activation, % at 10 µM; CHO-CHOP cells, CHOP-luciferase reporter luminescence; percent of tunicamycin response, DMSO as zero; AID 463112; in the data active means activation above about 33%;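 further: 0% = DMSO wells and 100% = tunicamycin 10 µg/mL wells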
UPR XBP1 confirm – confirmation of adaptive unfolded protein response (XBP1) activators; shares compounds with XBP1 UPR activ; CHO-XBP1 IRE1-XBP1 luciferase reporter, luminescence; activation, % at 20 µM; 1,000 tested, 63% active;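 active means reporter signal at least 30% of the positive control's activation in two or more of four replicate wells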;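 further: plate controls were DMSO negative control for no effect and tunicamycin 10 µg/mL positive control for full effect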
The depositor's hits bear a star; . = not tested or not shown.

SMILES	CHOP inhibitor	CHOP UPR activ	XBP1 UPR activ	p97 inhibitor	M18AAP inhibitor	HCV NS3 hel inh	CHOP UPR conf	others
O=S(=O)(/N=C(\Sc1ccc(Cl)cc1)c1ccccc1)c1ccccc1	102.5*	21.4	43.5*	3.7	-4.7	-2.5	.	CHOP confirm=35.3;UPR XBP1 confirm=2.5
CCOc1ccc(-n2nc3ccc(NC(=O)c4ccc5c(c4)OCCO5)cc3n2)cc1	76.1*	73.5*	154.6*	3.0	-15.7	6.3	19.8	UPR XBP1 confirm=121.7*
Cc1cccc(/C=C/C(=O)c2ccc([N+](=O)[O-])o2)c1	.	216.8*	-7.1	.	.	.	142.5*
O=c1c2[nH]c3ccccc3c2ncn1CCC1=CCCCC1	67.8	0.2	0.4	1.5	5.0	4.6	.
CCn1c(SCC(=O)NC2CC2)nnc1-c1csc(C)c1	.	-1.3	-3.1	.	-14.0	-6.0	.
COc1ccc(/C=C2/C(=O)N(c3ccccc3)N=C2C)cc1	.	-1.8	1.3	.	.	.	.
CCCCOCCCNS(=O)(=O)c1ccccc1	3.8	-0.3	3.4	0.9	4.1	-0.2	.
COc1ccccc1OCCN1CSC(=S)N(C)C1	28.7	81.9*	-2.8	-1.0	1.6	-14.5	27.9
C[C@H]1COC(=O)[C@H](Cc2ccc(F)cc2)C/C=C\C[C@H](CC(=O)NCCO)C(=O)N1	.	-0.5	0.4	.	.	.	.
COc1ccc(OC)c(NC(=O)COC(=O)CCCN=C2NS(=O)(=O)c3ccccc32)c1	.	-1.0	-0.6	.	.	.	.
CS(=O)(=O)N(Cc1ccco1)CC(O)Cn1c2ccccc2c2ccccc21 (centres undefined)	-5.2	-1.4	-2.0	2.5	1.0	-4.6	.
c1ccc(N=Nc2ccc3cccccc2-3)cc1	.	67.3*	83.1*	.	.	.	20.7	UPR XBP1 confirm=60.5*
CN(CCc1ccccn1)S(=O)(=O)c1ccc(F)cc1	8.6	-2.2	0.3	-1.9	-2.2	8.4	.
CC(=O)Nc1ccc(N=Cc2c(O)c(C(=O)Nc3ccccc3)cc3ccccc23)cc1	39.5	45.0*	89.9*	7.3	7.8	7.1	42.8*	UPR XBP1 confirm=12.6
CCN1C(=O)c2cccc3c(NS(=O)(=O)c4ccc(NC(C)=O)cc4)ccc1c23	-18.1	-3.5	0.2	4.4	2.8	-3.5	.
CCOc1ccc2nc(NC3=NC(c4ccc(OC)cc4)CC(=O)N3)nc(C)c2c1 (centres undefined)	106.1*	30.4	132.7*	-1.8	-3.8	-36.1	.	CHOP confirm=-33.3;UPR XBP1 confirm=167.2*
O=C(CCc1ccccc1)N1CCN(Cc2ccc(F)cc2Cl)CC1	.	-0.4	-3.2	.	-7.6	-1.4	.
COC(=O)c1sc2nc(-c3ccco3)ccc2c1N	-31.3	1.7	0.9	4.2	24.6	34.1	.
COc1ccc(-c2ccc(C#N)c(SCC(=O)Nc3sc4c(c3C#N)CCC4)n2)cc1OC	101.9*	27.9	40.6*	0.6	-10.9	13.3	.	CHOP confirm=15.9;UPR XBP1 confirm=55.8*
CC1CN(S(=O)(=O)c2ccc(C(=O)Nc3nc(-c4cc5ccccc5o4)cs3)cc2)CC(C)O1 (centres undefined)	106.6*	12.8	48.2*	0.4	-1.5	4.0	.	CHOP confirm=72.8*;UPR XBP1 confirm=134.1*
CCCCc1c(C)nc(N2CCCC2)[nH]c1=O	4.3	0.6	-1.1	9.7	-12.1	-4.3	.
Cc1ccc(-c2nn(-c3ccccc3)cc2/C=C/C(=O)Nc2nccs2)cc1	93.3*	44.9*	50.3*	8.1	-1.7	0.4	12.8	UPR XBP1 confirm=25.6
Cc1cc(C(=O)CCl)c(C)n1-c1cccc([N+](=O)[O-])c1	104.2*	174.5*	-2.5	7.2	1.7	-0.4	30.8
CC(C)(C)C(=O)NC(=S)NNC(=O)C(c1ccccc1)c1ccccc1	106.2*	11.7	42.8*	2.7	3.2	0.1	.	CHOP confirm=121.4*;UPR XBP1 confirm=47.9*
CC1(C)C=Cc2c(c3c(c4c(=O)c(-c5ccc(O)cc5)coc24)OC(C)(C)CC3)O1	92.0*	87.1*	53.9*	-0.6	25.7	3.4	43.6*	UPR XBP1 confirm=64.3*
SMILES	CHOP inhibitor	CHOP UPR activ	XBP1 UPR activ	p97 inhibitor	M18AAP inhibitor	HCV NS3 hel inh	CHOP UPR conf	others
O=C(/C=C/c1cccc(F)c1)N(c1ccccn1)C1CCCCC1	0.0	-2.7	-1.4	1.4	-8.2	1.8	.
CCOc1cccc(C(=O)Nc2cccc(-c3nnc(-c4ccc(C)cc4)o3)c2)c1	104.7*	135.8*	161.8*	-2.8	-3.4	3.0	54.1*	CHOP confirm=102.8*;UPR XBP1 confirm=160.3*
CC1(C)O[C@@H]2[C@H](O1)[C@@H](CO)O[C@H]2n1cnc2c(=O)[nH]cnc21	.	-0.8	5.8	.	.	.	.
COc1ccc(Cn2c(SCc3cc(C)ccc3C)nc3cc(OC)c(OC)cc3c2=N)cc1	104.0*	20.0	99.9*	-4.1	-1.0	-81.8	.	CHOP confirm=123.1*;UPR XBP1 confirm=66.8*
CCN(CC)c1ccc2c(Cl)c(Br)c(=O)oc2c1	94.5*	193.8*	1.4	0.1	-12.7	11.7	17.9
COC(=O)c1c(NC(=O)CC2Nc3ccccc3NC2=O)sc(C)c1C (centres undefined)	35.0	159.7*	46.8*	4.3	-1.0	4.2	40.4*	UPR XBP1 confirm=31.0*
Cc1ncsc1C(=O)N1CCCC(C(=O)c2ccc3ccccc3c2)C1 (centres undefined)	.	1.8	-2.9	.	-14.2	-3.6	.
O=C(Nc1cccc(C(F)(F)F)c1)n1cc(-c2ccccn2)c(N2CCOCC2)n1	37.6	-0.7	-3.3	-0.5	-2.7	1.9	.
Cc1ccc(-c2c3c(nc4sc(C(N)=O)c(N)c24)CCCC3)o1	15.9	-1.2	2.1	3.4	5.4	16.2	.
COc1ccc(/C=C/C2=CCN(Cc3ccc(OC)cc3)CC2)cc1	23.0	-1.3	-2.4	4.6	2.9	-45.7	.
CN(Cc1c(F)cccc1Cl)C(=O)c1ccc(NC(=O)CC2SC(N3CCCC3)=NC2=O)cc1 (centres undefined)	.	-0.6	-0.5	.	.	.	.
Clc1ccccc1-c1nnc(-c2ccc3c(c2)OCO3)o1	18.0	0.4	5.3	0.2	-4.5	-5.3	.
NCCOc1ccc(C23CC4CC(CC(C4)C2)C3)cc1	104.6*	14.1	97.1*	-7.4	-11.9	-62.2	.	CHOP confirm=-8.7;UPR XBP1 confirm=93.2*
O=C(O)c1ccc(COc2ccccc2Cl)cc1	-10.4	3.1	-0.3	5.0	-1.0	9.5	.
CCOC(=O)c1nn2c(C(F)(F)F)cc(-c3ccc(OC)cc3)nc2c1Br	.	-0.3	3.7	.	1.6	2.9	.
